According to ChEMBL document CHEMBL1129944, “[[(Arylpiperazinyl)alkyl]thio]thieno[2,3-d]pyrimidinone derivatives as high-affinity, selective 5-HT1A receptor ligands” (J Med Chem, 1997):

Experiments:
[1] = biological target: T1, 5-hydroxytryptamine receptor 1A (Rattus norvegicus) (UniProt P19327); assay: Compound at 10E-5 M was tested in vitro for the inhibition of radioligand [3H]8-OH-DPAT binding to 5-hydroxytryptamine 1A receptor in rat hippocampal membrane; assay type: cell membranes; details: Hippocampus
T1 sequence (whole entry): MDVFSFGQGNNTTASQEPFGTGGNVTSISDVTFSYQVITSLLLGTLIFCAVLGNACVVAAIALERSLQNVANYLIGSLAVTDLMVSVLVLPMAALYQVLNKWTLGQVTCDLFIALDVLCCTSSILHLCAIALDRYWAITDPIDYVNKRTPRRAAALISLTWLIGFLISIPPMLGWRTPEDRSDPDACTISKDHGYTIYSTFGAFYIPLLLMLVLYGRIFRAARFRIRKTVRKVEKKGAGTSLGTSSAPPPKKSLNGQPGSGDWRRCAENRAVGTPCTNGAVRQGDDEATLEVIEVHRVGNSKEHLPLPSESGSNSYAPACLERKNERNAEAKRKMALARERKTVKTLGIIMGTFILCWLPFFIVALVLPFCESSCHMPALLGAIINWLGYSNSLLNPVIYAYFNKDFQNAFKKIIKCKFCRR

[2] = biological target: Adrenergic receptor alpha-1 (Rattus norvegicus) (UniProt P15823+P23944+P43140); assay: Compound at 10E-5 M was tested in vitro for the inhibition of radioligand [3H]-prazosin binding to Alpha-1 adrenergic receptor in rat cortical membrane; assay type: cell membranes
[3] = biological target: Serotonin 1a (5-HT1a) receptor/Adrenergic receptor alpha-1 (Rattus norvegicus) (UniProt P15823+P23944+P43140+P19327); assay: Selectivity for alpha-1-adrenergic receptor to that of 5-HT1A receptor.; assay type: protein assay
Summary of the method: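 Ratio of IC50 at α1-adrenoceptors ([3H]prazosin, rat cortex) to IC50 at 5-HT1A receptors ([3H]-8-OH-DPAT, rat hippocampus). Each IC50 came from radioligand displacement curves.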

[4] = biological target: T2, Adrenergic receptor alpha-1 (Rattus norvegicus, UniProt P15823+P23944+P43140); assay: In vitro inhibitory concentration against radioligand [3H]prazosin binding to alpha-1 adrenergic receptor in rat cortical membrane.; assay type: cell membranes
T2 sequence (P15823 whole entry): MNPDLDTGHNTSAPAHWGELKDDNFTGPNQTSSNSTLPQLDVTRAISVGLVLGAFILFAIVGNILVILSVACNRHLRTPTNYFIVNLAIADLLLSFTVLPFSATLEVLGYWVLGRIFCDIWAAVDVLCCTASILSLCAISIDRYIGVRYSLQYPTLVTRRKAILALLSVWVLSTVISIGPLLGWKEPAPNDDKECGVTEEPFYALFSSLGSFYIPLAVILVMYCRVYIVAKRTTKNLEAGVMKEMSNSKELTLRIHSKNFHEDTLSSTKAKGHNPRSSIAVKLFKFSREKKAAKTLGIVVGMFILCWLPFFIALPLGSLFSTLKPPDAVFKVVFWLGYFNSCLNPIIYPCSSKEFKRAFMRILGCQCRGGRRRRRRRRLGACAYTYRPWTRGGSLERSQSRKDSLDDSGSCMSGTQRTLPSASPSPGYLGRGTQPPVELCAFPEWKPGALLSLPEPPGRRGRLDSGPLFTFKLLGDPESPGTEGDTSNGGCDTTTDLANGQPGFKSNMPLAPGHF
T2 sequence (P23944 whole entry): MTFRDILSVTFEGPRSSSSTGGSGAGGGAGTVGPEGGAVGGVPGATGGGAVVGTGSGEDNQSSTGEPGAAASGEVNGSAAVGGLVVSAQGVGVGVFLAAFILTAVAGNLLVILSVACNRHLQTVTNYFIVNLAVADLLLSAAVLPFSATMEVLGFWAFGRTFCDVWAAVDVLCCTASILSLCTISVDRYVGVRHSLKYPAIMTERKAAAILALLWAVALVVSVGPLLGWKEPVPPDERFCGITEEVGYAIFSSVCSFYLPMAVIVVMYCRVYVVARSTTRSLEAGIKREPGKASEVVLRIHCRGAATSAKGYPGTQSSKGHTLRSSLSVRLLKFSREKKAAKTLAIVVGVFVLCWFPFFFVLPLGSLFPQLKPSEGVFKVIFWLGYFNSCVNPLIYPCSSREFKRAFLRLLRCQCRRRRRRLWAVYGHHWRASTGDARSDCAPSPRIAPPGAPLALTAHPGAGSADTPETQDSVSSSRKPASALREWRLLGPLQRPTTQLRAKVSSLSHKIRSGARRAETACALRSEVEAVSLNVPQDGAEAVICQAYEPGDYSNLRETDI
T2 sequence (P43140 whole entry): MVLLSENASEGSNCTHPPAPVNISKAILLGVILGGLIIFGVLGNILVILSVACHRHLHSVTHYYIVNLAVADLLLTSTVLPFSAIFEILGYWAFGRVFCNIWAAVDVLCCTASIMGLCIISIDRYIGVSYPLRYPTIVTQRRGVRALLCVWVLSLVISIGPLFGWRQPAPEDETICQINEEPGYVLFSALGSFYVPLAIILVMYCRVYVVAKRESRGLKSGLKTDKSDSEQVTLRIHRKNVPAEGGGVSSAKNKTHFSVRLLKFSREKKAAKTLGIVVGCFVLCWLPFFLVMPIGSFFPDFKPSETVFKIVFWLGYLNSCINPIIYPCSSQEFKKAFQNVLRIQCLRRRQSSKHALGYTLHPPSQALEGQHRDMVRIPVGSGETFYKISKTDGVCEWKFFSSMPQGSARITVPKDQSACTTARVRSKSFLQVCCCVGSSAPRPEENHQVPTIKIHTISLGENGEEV
Summary of the method: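 Male CRL:CD(SD)BR-COBS rats (~150 g) were decapitated. Cortex was homogenized in 50 mM Tris-HCl pH 7.4, spun at 50000g, given 10 min at 37 °C and washed. Incubation buffer had 0.1% ascorbic acid and 10 μM pargyline. GF/B filtration and scintillation counting; IC50 from dose-inhibition curves.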

[5] = biological target: T3, 5-hydroxytryptamine receptor 1A (Rattus norvegicus, UniProt P19327); assay: In vitro inhibitory concentration against radioligand [3H]8-OH-DPAT binding to 5-hydroxytryptamine 1A receptor in rat hippocampal membrane.; assay type: cell membranes, Hippocampus
T3 sequence (P19327 whole entry): T1 sequence (whole entry)
Summary of the method: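 Rat hippocampal membranes (male SD rats, ~150 g) were washed in 50 mM Tris-HCl pH 7.4, including 10 min at 37 °C. Incubation buffer contained 4 mM CaCl2 and 10 μM pargyline. Filtered onto GF/B and counted; 50% inhibitory concentration from fitted curves.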

Compound	inhibition [1] [%]	inhibition [2] [%]	Selectivity [3]	IC50 [4] [nM]	IC50 [5] [nM]
Cc1sc2nc(SCCCN3CCN(c4ccc(Cl)cc4)CC3)nc(O)c2c1C	< 50	< 50			
Cc1sc2nc(SCCCN3CCN(c4ccccc4Cl)CC3)nc(O)c2c1C			0.35	161	
COc1ccccc1N1CCN(CCSc2nc(O)c3c4c(sc3n2)CCCC4)CC1			0.2	20	
O=c1[nH]c(SCCCN2CCN(c3ccccc3Cl)CC2)nc2sc3c(c12)CCCC3					943
Cc1sc2nc(SCCCN3CCN(c4ccccc4)CC3)n(N)c(=O)c2c1C			13	43	3.3
Oc1nc(SCCCN2CCN(c3ccccc3Cl)CC2)nc2sc3c(c12)CCCC3			0.2	168	
COc1ccccc1N1CCN(CCCSc2nc(O)c3c(C)c(C)sc3n2)CC1			2	40	24
Cc1sc2[nH]c(=S)n(N)c(=O)c2c1C	< 50			> 10000	
Cc1sc2nc(SCCCN3CCN(c4ccccc4Cl)CC3)[nH]c(=O)c2c1C					460
COc1ccccc1N1CCN(CCCSc2nc(O)c3cc(-c4ccccc4)sc3n2)CC1			0.6	224	386
COc1ccccc1N1CCN(CCCSc2nc3ccccc3c(=O)n2N)CC1			8	4	0.5
O=c1[nH]c(SCCCN2CCN(c3cccc4ccccc34)CC2)nc2sc3c(c12)CCCC3					371
Cc1sc2nc(SCCCN3CCN(c4cccc5ccccc45)CC3)[nH]c(=O)c2c1C					355
COc1ccccc1N1CCN(CCCSc2nc3sc(C)c(C)c3c(=O)n2Nc2ccccc2)CC1			0.06	32	497
NCCc1c[nH]c2ccc(O)cc12		< 50			
Cc1sc2nc(SCCCN3CCN(c4cccc5ccccc45)CC3)nc(O)c2c1C			2.5	886	
COc1ccccc1N1CCN(CCCSc2nc(O)c3c4c(sc3n2)CCCC4)CC1			0.6	38	
COc1ccccc1N1CCN(CCCSc2nc3sc(C)c(C)c3c(=O)n2C)CC1			9	27	3
COc1ccccc1N1CCN(CCCSc2nc(O)c3c(n2)sc2ccccc23)CC1			2	91	46

Compound	inhibition [1] [%]	inhibition [2] [%]	Selectivity [3]	IC50 [4] [nM]	IC50 [5] [nM]
Oc1nc(SCCCN2CCN(c3cccc4ccccc34)CC2)nc2sc3c(c12)CCCC3			1	445	
COc1ccccc1N1CCN(CCCOc2nc(SC)nc3sc4c(c23)CCCC4)CC1			0.05	75	1420
Cc1sc2nc(SCCCN3CCN(c4ncccn4)CC3)n(C)c(=O)c2c1C			31	2030	65
Cc1sc2nc(SCCCN3CCN(c4ncccn4)CC3)[nH]c(=O)c2c1C					226
Oc1nc(SCCCN2CCN(c3ncccn3)CC2)nc2sc3c(c12)CCCC3			3.5	1814	505
COc1ccccc1N1CCN(CCCSc2nc3sc4c(c3c(=O)n2C)CCCC4)CC1			9	64	7
COc1ccccc1N1CCN(CCSc2nc3sc4c(c3c(=O)[nH]2)CCCC4)CC1					97
COc1ccccc1N1CCN(CCCn2c(SC)nc3sc4c(c3c2=O)CCCC4)CC1			0.2	95	511
Cc1sc2nc(SCCCN3CCN(c4cccc(Cl)c4)CC3)nc(O)c2c1C			0.3	299	986
Cc1sc2nc(SCCCN3CCN(c4ncccn4)CC3)nc(O)c2c1C			5	1098	
COc1ccccc1N1CCN(CCc2nn3c(=O)c4c(C)c(C)sc4nc3s2)CC1			3	125	42
O=c1[nH]c(SCCCN2CCN(c3cccc4ccccc34)CC2)nc2sc(-c3ccccc3)cc12					2010
COc1ccccc1N1CCN(CCCSc2nc3sc4c(c3c(=O)[nH]2)CCCC4)CC1					59
COc1ccc(N2CCN(CCCSc3nc(O)c4c(C)c(C)sc4n3)CC2)cc1	< 50	< 50			
COc1ccccc1N1CCN(CCCSc2nc3sc4c(c3c(=O)n2N)CCCC4)CC1			30	39	1.3
Cc1ccc(N(CC2=NCCN2)c2cccc(O)c2)cc1	< 50				
COc1ccccc1N1CCN(CCCSc2nc3sccc3c(=O)n2N)CC1			2	2.9	1.2
Oc1nc(SCCCN2CCN(c3cccc4ccccc34)CC2)nc2sc(-c3ccccc3)cc12			1	2454	
